Data taken from ChEMBL document CHEMBL4028855, “New Mandelalides Expand a Macrolide Series of Mitochondrial Inhibitors” (J Med Chem, 2017).
Active and inactive are the calls of the source. The calls are words filed in the database; no cut-off is given here.

How the values were obtained:
NCI-H460 [1] = experiment: Cytotoxicity against human NCI-H460 cells assessed as reduction in cell viability measured after 48 hrs by MTT assay; assay type: functional, cell-based; settings: NCI-H460, 48 h
Summary of the method: (§1)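 Cells grown at 37 °C, 5% CO2 and seeded 16−18 h before treatment. Exposed to increasing concentrations or vehicle (0.1% DMSO) for 48 h. Viability read by MTT, with vehicle-treated cells set as 100%. Mean ± SE, n = 3 wells, at least three independent comparisons. EC50 obtained by nonlinear regression fit to a logistic equation.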

HeLa [2] = experiment: Cytotoxicity against human HeLa cells assessed as reduction in cell viability measured after 48 hrs by MTT assay
HeLa [3] = experiment: Cytotoxicity against human HeLa cells at 2000 cells per well assessed as decrease in cell viability at 100 to 1000 nM after 48 hrs by MTT assay relative to control; assay type: functional
HeLa [4] = experiment: Cytotoxicity against human HeLa cells at 6000 cells per well assessed as cell viability at 100 to 1000 nM after 48 hrs by MTT assay relative to control; assay type: functional
HeLa [5] = experiment: Cytotoxicity against human HeLa cells at 10000 cells per well assessed as cell viability at 100 to 1000 nM after 48 hrs by MTT assay relative to control; assay type: functional
Homo sapiens [6] = species on record: Homo sapiens; experiment: Inhibition of mitochondrial ATP synthase activity in human NCI-H292 cells assessed as decrease in basal oxygen consumption rate at 1 uM at 32 mins followed by addition of FCCP at 87 mins and rotenon /Antimycin A at 135 mins by real-time metabolic flux analysis; assay type: cell-based
[7] = (§2) Inhibition of bovine heart mitochondrial ATP synthase activity assessed as decrease in ATP-dependent NADH oxidation measured every 30 secs for 30 mins by colorimetric assay relative to control; set-up: species or system Bos taurus
Bos taurus [8] = species on record: Bos taurus; experiment: as §2
HeLa [9] = experiment: Cytotoxicity against human HeLa cells assessed as reduction in cell viability at 0.03 to 300 nM after 72 hrs in presence of 2-deoyxglucose by MTT assay; assay type: functional, cell-based
HEK-293T = experiment: Cytotoxicity against HEK293T cells assessed as decrease in cell viability measured after 48 hrs by MTT assay; assay type: cell-based; settings: human; summary of the method: as §1
[10] = Safety index, ratio of compound EC50 to Oligomycin A EC50 for cytotoxicity against HEK293T cells; assay type: cell-based, HEK-293T; settings: human, read-out: Ratio EC50
Summary of the method: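 HEK 293T cells were grown in DMEM with 10% FBS, 2 mM L-glutamine and 1% penicillin/streptomycin at 37 °C and 5% CO2. They were seeded at two starting densities 16−18 h before treatment with increasing concentrations of test compound or oligomycin A (final DMSO ≤0.1%). Viability was read by MTT relative to vehicle (100%), with EC50s fit by nonlinear logistic regression and compared as a ratio.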

NCI-H460 [11] = experiment: Cytotoxicity against human NCI-H460 cells assessed as reduction in cell viability measured after 72 hrs by MTT assay; settings: NCI-H460, 72 h
HeLa [12] = experiment: Induction of apoptosis in human HeLa cells assessed as caspase-3/7 activation at 1 to 300 nM incubated for 24 hrs measured by luminescence-based Caspase-Glo assay
Homo sapiens [13] = species on record: Homo sapiens; experiment: Inhibition of mitochondrial ATP synthase activity in human NCI-H292 cells assessed as decrease in oxygen consumption rate at 1 uM at 32 mins followed by addition of 1 uM FCCP at 87 mins and 0.5 uM rotenon /Antimycin A at 135 mins measured by real-time metabolic flux analysis; assay type: cell-based
Bos taurus [14] = species on record: Bos taurus; experiment: Inhibition of bovine heart mitochondrial ATP synthase activity assessed as decrease in ATP-dependent NADH oxidation at 12.5 uM measured every 30 secs for 30 mins by colorimetric assay relative to control
HeLa [15] = experiment: Cytotoxicity against human HeLa cells assessed as reduction in cell viability up to 1000 nM measured after 48 hrs by MTT assay; assay type: functional, cell-based; summary of the method: as §1
Bos taurus [16] = species on record: Bos taurus; experiment: Inhibition of bovine heart mitochondrial ATP synthase activity assessed as decrease in ATP-dependent NADH oxidation at 1 uM measured every 30 secs for 30 mins by colorimetric assay relative to control
Homo sapiens [17] = species on record: Homo sapiens; experiment: Inhibition of mitochondrial ATP synthase activity in human NCI-H292 cells assessed as decrease in oxygen consumption rate at 1 uM at 87 mins followed by addition of rotenon /Antimycin A at 135 mins measured by real-time metabolic flux analysis; assay type: cell-based
Homo sapiens [18] = species on record: Homo sapiens; experiment: Inhibition of mitochondrial ATP synthase activity in human NCI-H292 cells assessed as decrease in oxygen consumption rate at 1 uM at 135 mins after FCCP treatment at 87 mins by real-time metabolic flux analysis; assay type: cell-based
HeLa [19] = experiment: Cytotoxicity against human HeLa cells at 2000 cells per well assessed as decrease in cell viability at 0.25 to 1 uM after 48 hrs by MTT assay relative to control; assay type: functional
HeLa [20] = experiment: Cytotoxicity against human HeLa cells at 6000 cells per well assessed as decrease in cell viability up to 1 uM after 48 hrs by MTT assay; assay type: functional, cell-based
HeLa [21] = experiment: Cytotoxicity against human HeLa cells at 10000 cells per well assessed as decrease in cell viability up to 1 uM after 48 hrs by MTT assay; assay type: functional, cell-based
HeLa [22] = experiment: Cytotoxicity against human HeLa cells assessed as reduction in cell viability at […] after 72 hrs by MTT assay; assay type: functional, cell-based

CCCCCCCC(=O)OC[C@@H]1C[C@H](O)[C@@H]2C[C@H](C)[C@H](C/C=C\C=C\[C@H](C)C[C@@H]3C[C@H](O[C@@H]4O[C@@H](C)[C@H](O)[C@@H](O)[C@H]4OC)C[C@H](C/C=C/C(=O)O1)O3)O2
EC50 (NCI-H460 [1]): 9.8 nM | EC50 (HeLa [2]): 2.8 nM

CCCC(=O)O[C@H]1[C@@H](OC)[C@H](O[C@@H]2C[C@@H]3C[C@H](OC(C)=O)[C@@]4(O)C[C@H](C[C@H](OC(C)=O)[C@@H]5C[C@H](C)[C@H](C/C=C\C=C\[C@H](C)C[C@H](C2)O3)O5)OC4=O)O[C@@H](C)[C@H]1OC(=O)CCC
EC50 (NCI-H460 [1]): 2400 nM | EC50 (HeLa [2]): > 3000 nM

CO[C@H]1[C@H](O[C@@H]2C[C@@H]3C/C=C/C(=O)O[C@H](CO)C[C@H](O)[C@@H]4C[C@H](C)[C@H](C/C=C\C=C\[C@H](C)C[C@H](C2)O3)O4)O[C@@H](C)[C@H](O)[C@H]1O
Activity (HeLa [3]): 25% | Activity (HeLa [4]): 85% | Activity (HeLa [5]): 85% | inhibition (Homo sapiens [6]): Active | IC50 [7]: 2.2 nM | inhibition (Bos taurus [8]): Dose-dependent effect | Activity (HeLa [9]): Active | Activity (HEK-293T): Dose-dependent effect | selectivity ratio [10]: 13 to 30 | EC50 (HeLa [2]): 9.9 nM | EC50 (NCI-H460 [11]): 11 nM | Activity (HeLa [12]): Active

CCCC(=O)O[C@H]1[C@@H](OC)[C@H](O[C@@H]2C[C@@H]3C[C@H](OC(=O)CCC)[C@]4(O)C(=O)O[C@@H](C[C@H](O)[C@@H]5C[C@H](C)[C@H](C/C=C\C=C\[C@H](C)C[C@H](C2)O3)O5)[C@H]4O)O[C@@H](C)[C@H]1OC(=O)CCC
EC50 (NCI-H460 [1]): > 3000 nM | EC50 (HeLa [2]): > 3000 nM

CCCCCC(=O)O[C@H]1C[C@H]2C[C@@H](O)C[C@@H](C[C@@H](C)/C=C/C=C\C[C@@H]3O[C@@H](C[C@@H]3C)[C@@H](O)C[C@@H]3OC(=O)[C@]1(O)[C@@H]3OC(=O)CCC)O2
EC50 (NCI-H460 [1]): 2600 nM | EC50 (HeLa [2]): 330 nM

CC[C@@H]1/C=C/C=C/C[C@H](C)[C@@H](O)[C@](C)(O)C(=O)[C@@H](C)[C@H](O)[C@@H](C)C(=O)[C@H](C)[C@@H](O)[C@H](C)/C=C/C(=O)O[C@H]2[C@@H](C)[C@@H](CC1)O[C@@]1(CC[C@@H](C)[C@@H](C[C@H](C)O)O1)[C@@H]2C
inhibition (Homo sapiens [13]): Active | inhibition (Homo sapiens [6]): Active | inhibition (Bos taurus [14]): Active

CCCC(=O)O[C@H]1[C@@H](OC)[C@H](O[C@@H]2C[C@@H]3C[C@H](OC(=O)CCC)[C@@]4(O)C[C@H](C[C@H](O)[C@@H]5C[C@H](C)[C@H](C/C=C\C=C\[C@H](C)C[C@H](C2)O3)O5)OC4=O)O[C@@H](C)[C@H]1OC(=O)CCC
EC50 (NCI-H460 [1]): 910 nM | EC50 (HeLa [2]): 2000 nM

CCCC(=O)O[C@H]1C[C@H]2C[C@@H](O)C[C@@H](C[C@@H](C)/C=C/C=C\C[C@@H]3O[C@@H](C[C@@H]3C)[C@@H](O)C[C@@H]3OC(=O)[C@]1(O)[C@@H]3OC(=O)CCC)O2
EC50 (NCI-H460 [1]): 1700 nM | EC50 (HeLa [2]): 660 nM

COC(=O)/C=C/C[C@H]1C[C@@H](O[C@@H]2O[C@@H](C)[C@H](O)[C@@H](O)[C@H]2OC)C[C@@H](C[C@@H](C)/C=C/C=C\C[C@@H]2O[C@H]([C@@H](O)C[C@H](O)CO)C[C@@H]2C)O1
Activity (HeLa [15]): inactive

CCCC(=O)OC1C(=O)C(OC)C(O[C@@H]2C[C@@H]3C[C@H](OC(=O)CCC)[C@]4(O)C(=O)O[C@@H](C[C@H](O)[C@@H]5C[C@H](C)[C@H](C/C=C\C=C\[C@H](C)C[C@H](C2)O3)O5)[C@H]4O)OC1C (some centres undefined)
EC50 (NCI-H460 [1]): 270 nM | EC50 (HeLa [2]): 50 nM

COC[C@@H](C[C@H]1O[C@@](O)([C@H](O)[C@@H]2C[C@H](OC)[C@@H](O)CC/C=C(C)/C=C/[C@@H](O[C@@H]3O[C@@H](C)[C@H](OC)[C@@H](O)[C@@H]3O)[C@H](C)/C=C(C)/C=C(C)/C=C(\C)C(=O)O2)[C@H](C)[C@@H](O)[C@H]1C)O[C@H]1C[C@](C)(O)[C@@H](O[C@H]2C[C@@H](OC)[C@H](O)[C@@H](C)O2)[C@H](C)O1
inhibition (Bos taurus [16]): Active

CCCC(=O)O[C@H]1C[C@H]2C[C@@H](O[C@@H]3O[C@@H](C)[C@@H](O)[C@@H](O)[C@H]3OC)C[C@@H](C[C@@H](C)/C=C/C=C\C[C@@H]3O[C@@H](C[C@@H]3C)[C@@H](O)C[C@H]3C[C@@]1(O)C(=O)O3)O2
EC50 (NCI-H460 [1]): 44 nM | inhibition (Homo sapiens [13]): Active | inhibition (Homo sapiens [17]): Active | inhibition (Homo sapiens [18]): Active | inhibition (Homo sapiens [6]): Active | EC50 (HeLa [2]): 16 nM

CCCC(=O)O[C@H]1[C@@H](OC)[C@H](O[C@@H]2C[C@@H]3C[C@H](O)[C@]4(O)C(=O)O[C@@H](C[C@H](O)[C@@H]5C[C@H](C)[C@H](C/C=C\C=C\[C@H](C)C[C@H](C2)O3)O5)[C@H]4O)O[C@@H](C)[C@H]1OC(=O)CCC
EC50 (NCI-H460 [1]): 2000 nM | EC50 (HeLa [2]): 1900 nM

CCCC(=O)O[C@H]1C[C@H]2C[C@@H](O)C[C@@H](C[C@@H](C)/C=C/C=C\C[C@@H]3O[C@@H](C[C@@H]3C)[C@@H](O)C[C@@H]3OC(=O)[C@]1(O)[C@@H]3O)O2
EC50 (NCI-H460 [1]): > 3000 nM | inhibition (Homo sapiens [6]): inactive | IC50 [7]: 3400 nM | EC50 (HeLa [2]): > 3000 nM

CCCC(=O)O[C@H]1[C@@H](OC)[C@H](O[C@@H]2C[C@@H]3C[C@H](OC(=O)CCC)[C@@]4(O)C[C@H](C[C@H](OC(C)=O)[C@@H]5C[C@H](C)[C@H](C/C=C\C=C\[C@H](C)C[C@H](C2)O3)O5)OC4=O)O[C@@H](C)[C@H]1OC(=O)CCC
EC50 (NCI-H460 [1]): 790 nM | EC50 (HeLa [2]): > 3000 nM

OC[C@H]1OC(O)C[C@@H](O)[C@@H]1O (some centres undefined)
Activity (HeLa [19]): 50% | Activity (HeLa [20]): inactive | Activity (HeLa [21]): inactive | Activity (HeLa [22]): Active
